Test results as given in ChEMBL document CHEMBL1135588, “Divalent and trivalent alpha-ketocarboxylic acids as inhibitors of protein tyrosine phosphatases” (J Med Chem, 2002).

Experiments:
[1] = target: T1, Tyrosine-protein phosphatase non-receptor type 1 (Homo sapiens, UniProt P18031); experiment: Concentration required for 50% Inhibition of activity against Protein Tyrosine Phosphatases 1B
T1 sequence (P18031 whole entry): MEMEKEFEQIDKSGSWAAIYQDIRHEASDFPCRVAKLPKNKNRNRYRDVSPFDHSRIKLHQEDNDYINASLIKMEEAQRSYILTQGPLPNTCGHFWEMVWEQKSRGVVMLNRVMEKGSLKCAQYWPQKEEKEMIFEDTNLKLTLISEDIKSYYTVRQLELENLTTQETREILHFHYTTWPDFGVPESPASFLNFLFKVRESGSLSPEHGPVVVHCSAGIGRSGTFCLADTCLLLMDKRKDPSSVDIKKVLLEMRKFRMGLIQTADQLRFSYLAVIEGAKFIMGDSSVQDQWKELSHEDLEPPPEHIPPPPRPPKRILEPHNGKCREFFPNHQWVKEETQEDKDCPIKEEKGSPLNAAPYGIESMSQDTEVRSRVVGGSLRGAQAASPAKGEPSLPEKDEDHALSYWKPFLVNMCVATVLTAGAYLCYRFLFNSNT

[2] = target: Receptor-type tyrosine-protein phosphatase F (Homo sapiens, UniProt P10586); experiment: Concentration required for 50% Inhibition of activity against Protein-tyrosine phosphatase Lar
Outline: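 Yersinia PTPase and LAR, commercial enzymes. p-NPP at 2.5 mM; 1 mM EDTA, 100 mM NaCl, 100 mM acetate pH 5.5, 10% DMSO, 25 °C. Initial rates taken from hydrolysis followed at 420 nm, 10–120 s after mixing. IC50 obtained by Dixon analysis.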

Chain of Receptor-type tyrosine-protein phosphatase F (P10586 whole entry): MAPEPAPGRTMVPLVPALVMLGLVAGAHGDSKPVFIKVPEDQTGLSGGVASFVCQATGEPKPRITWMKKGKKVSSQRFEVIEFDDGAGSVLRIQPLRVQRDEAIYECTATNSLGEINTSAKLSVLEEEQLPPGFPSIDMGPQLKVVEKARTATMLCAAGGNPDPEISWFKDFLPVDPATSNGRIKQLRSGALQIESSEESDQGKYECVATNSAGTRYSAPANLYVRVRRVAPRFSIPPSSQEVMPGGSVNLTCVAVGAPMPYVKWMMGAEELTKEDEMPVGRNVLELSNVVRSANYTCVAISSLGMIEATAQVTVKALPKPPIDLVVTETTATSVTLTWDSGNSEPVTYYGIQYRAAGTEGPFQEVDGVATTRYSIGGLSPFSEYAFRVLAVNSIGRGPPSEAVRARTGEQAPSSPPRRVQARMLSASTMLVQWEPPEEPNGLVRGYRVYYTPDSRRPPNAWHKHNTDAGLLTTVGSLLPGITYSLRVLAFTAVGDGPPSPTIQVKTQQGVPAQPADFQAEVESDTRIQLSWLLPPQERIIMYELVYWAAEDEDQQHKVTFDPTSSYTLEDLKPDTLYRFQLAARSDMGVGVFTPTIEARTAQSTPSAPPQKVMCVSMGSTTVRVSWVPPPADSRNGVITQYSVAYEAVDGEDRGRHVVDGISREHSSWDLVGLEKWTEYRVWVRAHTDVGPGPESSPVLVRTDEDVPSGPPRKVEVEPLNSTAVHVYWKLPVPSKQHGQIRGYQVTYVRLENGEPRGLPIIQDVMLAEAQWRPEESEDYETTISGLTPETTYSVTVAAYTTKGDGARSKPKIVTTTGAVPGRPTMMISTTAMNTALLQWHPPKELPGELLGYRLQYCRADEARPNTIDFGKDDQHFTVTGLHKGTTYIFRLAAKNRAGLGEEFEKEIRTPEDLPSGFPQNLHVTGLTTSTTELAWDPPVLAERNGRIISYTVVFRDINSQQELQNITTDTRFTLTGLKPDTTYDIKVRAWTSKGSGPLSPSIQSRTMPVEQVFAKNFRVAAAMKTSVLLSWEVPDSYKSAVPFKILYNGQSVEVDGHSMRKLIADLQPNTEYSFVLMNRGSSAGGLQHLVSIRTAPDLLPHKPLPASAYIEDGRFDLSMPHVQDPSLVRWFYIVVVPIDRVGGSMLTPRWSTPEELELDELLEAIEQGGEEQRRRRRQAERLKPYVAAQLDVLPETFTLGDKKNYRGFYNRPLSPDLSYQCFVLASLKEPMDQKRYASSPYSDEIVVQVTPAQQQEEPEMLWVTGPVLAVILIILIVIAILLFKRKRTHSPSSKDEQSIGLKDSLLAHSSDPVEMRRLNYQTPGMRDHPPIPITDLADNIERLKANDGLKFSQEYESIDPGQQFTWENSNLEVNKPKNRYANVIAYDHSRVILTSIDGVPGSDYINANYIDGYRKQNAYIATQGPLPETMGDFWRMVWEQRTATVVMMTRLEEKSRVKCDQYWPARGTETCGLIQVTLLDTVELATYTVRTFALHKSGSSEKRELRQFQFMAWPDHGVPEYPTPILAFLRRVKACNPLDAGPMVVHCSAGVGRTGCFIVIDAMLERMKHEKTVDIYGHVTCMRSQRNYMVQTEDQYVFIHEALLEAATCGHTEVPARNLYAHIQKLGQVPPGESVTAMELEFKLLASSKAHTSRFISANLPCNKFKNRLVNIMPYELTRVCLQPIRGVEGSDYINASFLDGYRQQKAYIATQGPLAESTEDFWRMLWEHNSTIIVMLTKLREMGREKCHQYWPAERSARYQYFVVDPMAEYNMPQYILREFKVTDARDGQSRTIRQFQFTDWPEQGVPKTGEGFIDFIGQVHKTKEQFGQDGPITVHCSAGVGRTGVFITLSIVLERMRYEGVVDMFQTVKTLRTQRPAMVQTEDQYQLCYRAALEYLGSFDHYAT

Row | SMILES | IC50 [1] | IC50 [2]
1 | O=C(O)C(=O)c1ccc(OCc2cccc(COc3ccc(C(=O)C(=O)O)cc3)c2)cc1 | 53 µM | 120 µM
2 | O=C(O)C(=O)c1ccc(OCc2ccc(COc3ccc(C(=O)C(=O)O)cc3)cc2)cc1 | 2.7 µM | 250 µM
3 | O=C(O)C(=O)c1ccc(O)cc1 | – | 2300 µM
4 | O=C(O)C(=O)c1ccc(OCc2cc(COc3ccc(C(=O)C(=O)O)cc3)cc(COc3ccc(C(=O)C(=O)O)cc3)c2)cc1 | 13 µM | 41 µM
5 | O=C(O)C(=O)c1ccc(OCc2ccccc2COc2ccc(C(=O)C(=O)O)cc2)cc1 | 19 µM | 120 µM
